A short description of data set [1]: 1-Octanol/water partition coefficient, logP of the compound by HPLC analysis. It is filed as physicochemical.
Data set [2] can be described thus: Aqueous stability of the compound in PBS assessed as compound remaining at pH 7.4 incubated for 3 hrs by HPLC analysis. It is filed as physicochemical. Particulars: read-out: Stability. A digest of the protocol: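 Test compound at 0.1 mM in acetonitrile/PBS (5:95 v/v), held 3 h at 37 °C. Analysed by reversed-phase C18 HPLC with the column at 37.0 °C and UV detection at the peak wavelength between 220 and 240 nm. Residual % = peak area at 3 h / peak area at t0 × 100. Mean of triplicate runs.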

The next data set relates to Lipid bilayer. The data set can be described thus: Immobilized artificial membrane partition coefficient, logK-IAMex of the compound by HPLC analysis. The format is physicochemical. A digest of the protocol:
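Run on an IAM.PC.DD2 column. Mobile phase was 0.01 M PBS, or acetonitrile (40% to 25% v/v in 5% steps) in 0.01 M PBS, at pH 7.4. Dead time was taken with methanol. The 100% aqueous value was obtained by linear extrapolation from the acetonitrile runs. Mean of triplicates.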

The target of data set [3] is T1, Estrogen receptor (Homo sapiens) (UniProt P03372).
T1 sequence (whole entry): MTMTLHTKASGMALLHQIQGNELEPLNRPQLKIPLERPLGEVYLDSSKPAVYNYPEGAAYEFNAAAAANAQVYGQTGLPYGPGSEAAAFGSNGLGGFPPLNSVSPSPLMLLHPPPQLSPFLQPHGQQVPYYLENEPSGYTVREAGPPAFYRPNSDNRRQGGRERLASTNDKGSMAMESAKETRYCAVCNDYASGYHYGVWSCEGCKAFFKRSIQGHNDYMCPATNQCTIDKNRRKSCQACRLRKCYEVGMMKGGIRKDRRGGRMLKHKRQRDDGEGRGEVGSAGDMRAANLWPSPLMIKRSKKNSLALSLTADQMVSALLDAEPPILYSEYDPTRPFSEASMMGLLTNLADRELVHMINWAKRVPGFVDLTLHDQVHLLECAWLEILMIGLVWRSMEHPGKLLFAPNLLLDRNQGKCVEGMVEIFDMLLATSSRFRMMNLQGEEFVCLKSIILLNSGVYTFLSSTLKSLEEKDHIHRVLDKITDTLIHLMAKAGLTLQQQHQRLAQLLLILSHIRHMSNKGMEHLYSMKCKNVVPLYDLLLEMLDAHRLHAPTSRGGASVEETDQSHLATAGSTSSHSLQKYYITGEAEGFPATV
Kind of data set: (§1) Agonist activity at human ERalpha expressed in HEK293 cells assessed as increase in […] activity incubated for 24 hrs by luciferase based microplate reader assay. The format is cell-based.

Data set [4] in a line: Dissociation constant, pKa of the compound by pH-metric method. Particulars: in the assay text read “pH-dependent UV absorbance method” for “pH-metric method”. The format is physicochemical. In a few lines: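 Determined from the change in absorbance at λmax in pH-dependent UV spectra, recorded in 20:80 (w/w) methanol–phosphate buffer over pH 6.0–12.0. Meter pH corrected as pH* = pH(recorded) − 0.01. Triplicate measurements.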

The next data set addresses T2, Estrogen receptor (Homo sapiens, UniProt P03372).
T2 sequence (P03372 whole entry): T1 sequence (whole entry)
Described as §1. The format is cell-based.

Activity calls are given as the source filed them. The rule behind the calls is not given here. Where only a bound is given, the exact number is not on record here.

The term logP denotes the decadic logarithm of the partition coefficient of the neutral form, usually between octanol and water. Lower therefore signals lower lipophilicity. The molecule `CC(C)[P+](Bc1ccc(O)cc1)(C(C)C)C(C)C` returned a logP in data set [1] of 4.56.
One may read the pKa as the pH at which an ionisable group is half protonated. The low end stands for a stronger acid or weaker base, the high end for a weaker acid or stronger base. Consider `CC[P+](Bc1ccc(O)cc1)(CC)c1ccccc1`, for which the remaining at 3 h in data set [2] worked out at 97.6%. In data set [1], the logP is 4.11. Moreover, in the data set on Lipid bilayer, the logK-IAMex is 2.46. In addition, in data set [3], the outcome was inactive. Moreover, in data set [4], the pKa is 11.1.
What is called EC50 is the concentration giving half of the maximal effect. As for `CC[P+](Bc1cccc(O)c1)(CC)CC`, in data set [2], the remaining at 3 h is 99.7%. In addition, the logP in data set [1] is 3.47. Moreover, in the data set on Lipid bilayer, the logK-IAMex is reported as 1.59. Further, the EC50 at Estrogen receptor was greater than 10 µM. For the same molecule, in data set [4], the pKa stood at 11.3.
Take `CCCC[P+](Bc1ccc(O)cc1)(CCCC)CCCC`: the log partition coefficient (logP) in data set [1] was 6.32. The result in data set [3] was inactive.
The molecule `Oc1ccc(B[P+](C2CCCC2)(C2CCCC2)C2CCCC2)cc1` registered a logP in data set [1] of 6.23. The result in data set [3] was inactive.
For the molecule `C[P+](C)(Bc1cccc(O)c1)c1ccccc1`, the remaining at 3 h in data set [2] came to 99%. For the same molecule, the logP in data set [1] was found to be 3.27. The same molecule gave a logK-IAMex in the data set with Lipid bilayer of 1.71. In addition, the EC50 at Estrogen receptor is greater than 10 µM. Also, the pKa in data set [4] stood at 11.3.
For `CC[P+](Bc1cccc(O)c1)(CC)c1ccccc1` the same measures were 100%, 4.19, 2.28, 4.09 µM and 11.3.
On to `C[Si](C)(C)Cc1ccc(O)cc1`, for which, in data set [2], the remaining at 3 h was found to be 89.9%. In data set [1], this molecule gave a logP of 4.91. In the data set on Lipid bilayer, this molecule registered a logK-IAMex of 2.38. The EC50 on Estrogen receptor was 1.41 µM. Moreover, the pKa in data set [4] worked out at 10.7.
As for `C[Si](C)(Cc1ccc(O)cc1)c1ccccc1`, the remaining at 3 h in data set [2] amounted to 96.2%. Further, the logP in data set [1] worked out at 5.74. Moreover, in the data set with Lipid bilayer, the logK-IAMex turned out to be 3.05. The same molecule came in with a pKa in data set [4] of 10.9.
For `CC(C)[P+](Bc1ccc(O)cc1)(c1ccccc1)C(C)C`, the logP in data set [1] was found to be 4.79. Further, at Estrogen receptor, the EC50 was greater than 10 µM.
In turn, `CC(C)[P+](Bc1cccc(O)c1)(c1ccccc1)C(C)C` came in with a logP in data set [1] of 4.93. Further, the EC50 at Estrogen receptor was found to be 3.45 µM.
Turning to `Oc1ccc(B[P+](C2CC2)(C2CC2)C2CC2)cc1`, the lipophilicity (logP) in data set [1] was 3.8. At Estrogen receptor, the 50% effective concentration (EC50) came to 2.68 µM.
Molecule `Oc1ccc(B[P+](C2CCCCC2)(C2CCCCC2)C2CCCCC2)cc1` registered a logP in data set [1] of 7.22. For the same molecule, in data set [3], the outcome was inactive.
In the case of `CC(C)(C)Cc1ccc(O)cc1`, in data set [2], the remaining at 3 h stood at 92.5%. In addition, the log partition coefficient (logP) in data set [1] is 4.36. The molecule further came in with a logK-IAMex in the data set with Lipid bilayer of 2.22. The pKa in data set [4] stood at 10.8.
Consider `C[P+](C)(C)Bc1ccc(O)cc1`, for which the remaining at 3 h in data set [2] came out at 99.9%. The same molecule displayed a logP in data set [1] of 2.44. In addition, the logK-IAMex in the data set on Lipid bilayer came to 0.8. In addition, the result in data set [3] was inactive. This molecule also returned a pKa in data set [4] of 11.3.
For the molecule `C[P+](C)(C)Bc1cccc(O)c1`, in data set [2], the remaining at 3 h was found to be 100%. This molecule also gave a logP in data set [1] of 2.55. In the data set with Lipid bilayer, this molecule returned a logK-IAMex of 0.81. In addition, the result in data set [3] was inactive. The molecule further came in with a pKa in data set [4] of 11.3.
For `C[P+](C)(Bc1ccc(O)cc1)c1ccccc1`, in that order: 94.5%, 3.18, 1.91, “inactive” and 11.2.
For `CC(C)(Cc1ccc(O)cc1)c1ccccc1`, the remaining at 3 h in data set [2] stood at 99%. In data set [1], this molecule gave a logP of 5.26. Besides, the logK-IAMex in the data set with Lipid bilayer is 2.73. The same molecule gave a pKa in data set [4] of 10.7.
In the case of `CCCC[P+](Bc1cccc(O)c1)(CCCC)CCCC`, the log partition coefficient (logP) in data set [1] came out at 6.43. Besides, the result in data set [3] was inactive.
For `CC[P+](Bc1ccc(O)cc1)(CC)CC`, in data set [2], the remaining at 3 h was 99.3%. Moreover, in data set [1], the logP came to 3.28. Besides, the logK-IAMex in the data set on Lipid bilayer is recorded as 1.81. For the same molecule, the pKa in data set [4] is 11.

(Values after ChEMBL document CHEMBL5357039, “Physicochemical characterization of B-hydroxyphenyl phosphine borane derivatives and their evaluation as nuclear estrogen receptor ligands” (RSC Med Chem, 2024).)
